The values that follow come from ChEMBL document CHEMBL2311493, “Focused pseudostatic hydrazone libraries screened by mass spectrometry binding assay: optimizing affinities toward γ-aminobutyric acid transporter 1” (J Med Chem, 2013).

The Ki is a measure of affinity in units of concentration, obtained from inhibition or displacement. Lower therefore signals a stronger hold on the target.

The target in assay [1] is T1, Sodium- and chloride-dependent GABA transporter 1 (Mus musculus, UniProt P31648). As to the kind of experiment: Binding affinity to mouse GAT1 expressed in HEK293 cells membranes using LC-ESI-MS/MS analysis by [2H10]NO711 binding inhibition assay. In kind it is cell membranes. In outline: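 Full competition with NO711 marker (20 nM) on mGAT1 HEK293 membranes in pH 7.1 phosphate buffer containing 1 M NaCl. Eight competitor concentrations, triplicate points. Bound marker was quantified by LC-ESI-MS/MS. Specific binding is total minus nonspecific. IC50 came from a one-site nonlinear fit and was converted to Ki by Cheng–Prusoff. pKi is mean ± SEM of at least three experiments.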

The target in assay [2] is T1, Sodium- and chloride-dependent GABA transporter 1. Description: Inhibition of [3H]GABA uptake at mouse GAT1 expressed in HEK293 cells after 25 mins by scintillation counting analysis. The assay is classed as cell-based.
The target of assay [3] is Sodium- and chloride-dependent GABA transporter 1 (Mus musculus) (UniProt P31648). As to the kind of experiment: Binding affinity to mouse GAT1 expressed in HEK293 cells membranes assessed as remaining [2H10]NO711 binding level at 10 uM using LC-ESI-MS/MS analysis by [2H10]NO711 binding inhibition assay. In kind it is cell membranes. In outline: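 Membranes from HEK293 cells stably expressing mGAT1, ~0.1 mg/mL protein, in pH 7.1 phosphate buffer with 1 M NaCl and 1% DMSO final. A single aldehyde (10 μM) and hydrazine 10 (100 μM) were incubated 4 h at 37 °C with the target to form the hydrazone. NO711 marker (20 nM) was then added for 40 min. Bound marker was recovered by filtration, 1 M NaCl washes and MeOH elution, then quantified by LC-ESI-MS/MS against [²H₁₀]NO711 internal standard. Result is % remaining specific binding, n = 4.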

In assay [1], `O=C(O)C1CCCN(CCN/N=C/c2ccccc2-c2ccc(F)cc2Cl)C1` (stereo not drawn) gave a Ki of 14.6 nM. In assay [2] (read-out: pIC50 (converted)), the IC50 is 292 nM. Besides, the Activity in assay [3] was below 5%.
`O=C(O)C1CCCN(CCN/N=C/c2ccccc2-c2ccc(Cl)cc2)C1` (stereo not drawn) gave a Ki in assay [1] of 173 nM. For the same molecule, the IC50 in assay [2] (read-out: pIC50 (converted)) was 973 nM. The Activity in assay [3] is below 5%.
In the same order, the values of `O=C(O)C1CCCN(CCN/N=C/c2ccccc2-c2ccc(F)cc2F)C1` (stereo not drawn) are 35.6 nM, 129 nM and below 5%.
For `Cc1ccc(-c2ccccc2/C=N/NCCN2CCCC(C(=O)O)C2)c(C)c1` (stereo not drawn), affinity in assay [1] was put at a Ki of 73.3 nM. The IC50 in assay [2] (read-out: pIC50 (converted)) is 836 nM. Also, in assay [3], the Activity is below 5%.
Consider `O=C(O)C1=CCCN(CCON=C(c2ccccc2)c2ccccc2)C1`, for which the IC50 was at most 530 nM in assay [1] and 40 nM in assay [2] (read-out: IC50). In addition, the Activity in assay [3] was below 5%.
In assay [1], `Cc1ccccc1-c1ccccc1/C=N/NCCN1CCCC(C(=O)O)C1` (stereo not drawn) showed a Ki of 216 nM. Further, the IC50 in assay [2] (read-out: pIC50 (converted)) was 1560 nM. In addition, in assay [3], the Activity is below 5%.
